# Test: Toxicity liver stage against HepG2, at 10uM
# Assay type: cell-based
# Set-up: test concentration 10 uM, cell line HepG2-A16-CD81EGFP
# Conditions: human, HepG2-A16-CD81EGFP cells; read-out: INHIBITION
# How it was run: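 Uninfected HepG2-A16-CD81EGFP cells, 3 × 10^3 per well, 1536-well, plated on prespotted compound at 10 μM final, parasite-free screening media added to match infected plates; puromycin 10 μM positive, DMSO 0.5% negative; run in parallel with 48 h PbLuc assay at 37 °C, 5% CO2; viability by CellTiter-Glo luminescence, normalized to controls.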
row,Structure (SMILES),cytotoxicity at 10 µM
1,CCCS(=O)(=O)N1CCN(Cc2ccco2)CC1,4.28%
2,O=C1Nc2ccccc2/C1=C1\CCCCCN1,13.6%
3,CSCCC(Nc1nc(C)cc(C)n1)C(=O)NC(C)(C)CO (stereo unspecified),-5.15%
4,CNCc1ccc(Oc2cncc(C)n2)cc1,7.1%
5,c1cc(CN2CCc3c(CN4CCCC4)n[nH]c3C2)ccn1,-10.5%
6,Cc1nn(Cc2ccc(C(=O)NCCCN3CCCC3=O)o2)c(C)c1Cl,-10.2%
7,COc1ccc(C)cc1Nc1nc2c(C)nn(C)c2c(=O)n1C,3.96%
8,CCC(=O)N1CCCCC1c1nc(O)c2c(n1)CN(C(C)=O)CC2 (stereo unspecified),0.525%
9,Cc1nn(C)cc1NC(=O)CN1CCC(Oc2cnccn2)CC1,-4.19%
10,CNc1cc(C)nc(C2CCN(CCO)CC2)n1,1.56%
11,CC(=O)N1CCC(c2nn(C)c3nccnc23)C1 (stereo unspecified),-21.1%
12,CN(C)C(=O)CCc1cncc(C2CCCN2Cc2ccccn2)n1 (stereo unspecified),-3.94%
13,OCCN(CCO)Cc1ccc(Br)c2cccnc12,0.14%
14,CC(C)(C)NC(=O)CNc1ncccn1,-5.09%
15,c1csc(-c2noc(CCCNC3CCc4ncnn4C3)n2)c1 (stereo unspecified),-1.36%
16,CCCN(CC(F)(F)F)S(=O)(=O)c1cc(C(N)=O)n(C)c1,-4.15%
17,CC(C)(C)c1nccc(N2CCCCC2CCNS(C)(=O)=O)n1 (stereo unspecified),8.83%
18,CCn1nc(C)cc1C(=O)OCCNC(=O)c1ccccc1,1.44%
19,O=C(NCC1(O)CCSCC1)c1ccoc1,-6.61%
20,CCCNC(=O)CCNc1cncc(-n2nc(C)cc2C)n1,5.3%
21,COCCN1CCCN(C(=O)c2scnc2C)CC1,5.27%
22,Brc1csc(CNCc2nnc3n2CCC3)c1,5.63%
23,Cc1ccc(C(C)(O)CNC(=O)c2scnc2C)o1 (stereo unspecified),-1.42%

row,Structure (SMILES),cytotoxicity at 10 µM
1,COCc1ccccc1CNC(=O)CNc1ccccc1C(C)=O,3.49%
2,CCC1CN(c2ncnc3nc[nH]c23)CCO1 (stereo unspecified),19.5%
3,Nc1cc2c(nn1)CCN(C(=O)c1ccc(Oc3cccnc3)cc1)C2,6.27%
4,Cc1[nH]ncc1CCCNC(=O)N1CCOC(C)C1 (stereo unspecified),3.14%
5,O=C(NCc1cccnc1N1CCCCC1)c1ccc2c(c1)OCO2,-3.76%
6,CC(=O)Nc1nc(C)c(S(=O)(=O)NCCc2ccccn2)s1,-5%
7,COc1ccc2c(c1)CC(C(=O)N(C)CCCc1cnn(C)c1)CO2 (stereo unspecified),-7.55%
8,CC1(Cc2ccc3c(c2)OCO3)CCCN(S(=O)(=O)N2CCCC2)C1 (stereo unspecified),-0.788%
9,COc1ccccc1OC1CN(C(=O)CN(C)Cc2ccncc2)C1,-3.09%
10,CN(C)S(=O)(=O)NCc1nc(-c2cccc(F)c2)c(-c2ccccn2)[nH]1,-7.76%
11,O=C1O[C@@H]2CN(c3ccc(Cl)cn3)C[C@@H]2N1CCc1ccc(F)cc1,-2.77%
12,O=C(NCc1cc2n(n1)CCCNC2)C1(c2ccccc2)CCCCC1,-10.6%
13,O=S(=O)(NCc1ccccc1)N(Cc1ccccn1)CC1CCCO1 (stereo unspecified),1.62%
14,Cc1nn2c(NCC(=O)NC3CC3)cc(-c3ccccc3)nc2c1C,-5.1%
15,CC(=O)Nc1ccc(C(=O)Nc2cnc3n2CCCC3)cc1C,0.271%
16,Cc1ccccc1N1CCCN(C(=O)c2cn(C)c3ccccc23)CC1,-11.2%
17,c1cc(COc2ccc(CNC3CCc4ncnn4C3)cc2)ccn1 (stereo unspecified),-0.279%
18,CNS(=O)(=O)c1ccc(C(=O)N2CCCC2c2ccccc2)o1 (stereo unspecified),-7.67%
19,Cc1nc(-c2ccc(F)c(F)c2)cc(C2CCNCC2)n1,2.04%
20,CN(C)C(=O)CO[C@@H]1CN(Cc2ccccc2F)[C@@H]2CCCO[C@@H]21,-3.81%
21,COCCN1CCN(c2ccc(C)nn2)Cc2cccnc21,-3.68%
22,CCc1nc(C)cc(N2CCN(C(=O)[C@@H]3C[C@H]4C=C[C@@H]3C4)CC2)n1,5.68%
23,Cc1ccc(C(=O)N2[C@@H]3CC[C@H]2CC(=O)N(C)C3)c(=O)[nH]1,4.23%
